Assay results of several laboratories.
Protocols differ between the studies behind these lines.
Cell line: A549
Read-out: cell growth or viability

`CC1=CC(=O)c2c(O)cccc2C1=O` gave an IC50 of 2820 nM (SRB).
The IC50 of `CC1=C(O)C(=O)C=C2C1=CC=C1[C@@]2(C)CC[C@@]2(C)[C@@H]3C[C@](C)(C(=O)OCCCn4cc(C=O)c5ccccc54)CC[C@]3(C)CC[C@]12C` is reported as 7830 nM (MTT; 48 h).
`Cc1cccc(-n2ncc(Cl)c(Cl)c2=O)c1` has an IC50 of 1400 nM (resazurin; 96 h).
With `CC[C@@]1(O)C(=O)OCc2c1cc1n(c2=O)Cc2cc3cc4c(cc3nc2-1)OCO4` the IC50 was 29 nM (MTT; 72 h).
`N.N.[Cl][Pt][Cl]` gave an IC50 of 3400 nM (resazurin; 72 h).
`COc1c2c(cc3c1OCO3)[C@]13C=C[C@H](OC)C[C@@H]1[N@](C2)C[C@H]3OC(=O)c1ccc2ccccc2c1` has an IC50 of over 10000 nM (WST-1).
`Cc1ccc(CN2C(=O)/C(=N\NC(=O)c3cc4ccccc4[nH]3)c3ccccc32)cc1` gave an IC50 of 640 nM.
For `CC[C@@]1(OC(=O)C(C)c2cccc(C(=O)c3ccccc3)c2)C(=O)OCc2c1cc1n(c2=O)Cc2cc3cc4c(cc3nc2-1)OCO4` (stereo partly shown), the IC50 was 289 nM (MTT).
`O=C(N/N=C1\C(=O)N(Cc2ccccc2)c2ccc(Cl)cc21)c1cc2ccccc2[nH]1` gave an IC50 of 1380 nM (imaging; 48 h).
With `CCCCCCCC(=O)SCC/C=C/[C@@H]1CC(=O)NCc2nc(cs2)C2=N[C@@](C)(CS2)C(=O)N[C@@H](C(C)C)C(=O)O1` the IC50 was 3.8 nM (resazurin; 48 h).
`CSC(=NNC(=O)c1ccc(Cl)c(Cl)c1)SC` has an IC50 of 69000 nM (MTT; 5 days).
`CC[C@@]1(OC(=O)[C@@H](N)Cc2ccccc2)C(=O)OCc2c1cc1n(c2=O)Cc2cc3cc4c(cc3nc2-1)OCO4` gave an IC50 of 36 nM (MTT).
For `O=C(N/N=C1\C(=O)N(Cc2ccccc2)c2ccccc21)c1cc2ccccc2[nH]1`, the IC50 was 1060 nM.
`CC[C@@]1(OC(=O)C(C)c2ccc(CC(C)C)cc2)C(=O)OCc2c1cc1n(c2=O)Cc2cc3cc4c(cc3nc2-1)OCO4` (stereo partly shown) has an IC50 of over 5000 nM (MTT).
`Nc1cc(Br)c(Br)cc1N` has an IC50 of 75000 nM (72 h).
The IC50 of `O=C(N/N=C1\C(=O)N(Cc2ccccc2)c2ccc(Br)cc21)c1cc2ccccc2[nH]1` is reported as 650 nM.
The IC50 of `CCC1(OC(=O)C(C)c2ccc3cc(OC)ccc3c2)C(=O)OCc2c1cc1n(c2=O)Cc2cc3cc4c(cc3nc2-1)OCO4` (stereo not shown) is reported as 471 nM (MTT).
The IC50 of `O=C(N/N=C1\C(=O)N(Cc2ccccc2)c2ccc(F)cc21)c1cc2ccccc2[nH]1` is reported as 1410 nM.
`CC[C@@]1(OC(=O)[C@@H](N)CCSC)C(=O)OCc2c1cc1n(c2=O)Cc2cc3cc4c(cc3nc2-1)OCO4` has an IC50 of 85 nM (MTT).
